TRPC4 PAM: allosteric potentiators of mouse TRPC4 channel. hit rate 0.42% among 310,000. Q9QUQ5. HEK293 TRPC4beta/mu-opioid, DAMGO EC20, Fluo-4 Ca2+ flux; active compounds read high. B-score at 10 µM;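 active means B-score of calcium response area above 5 SD of library B-scores, with initial fluorescence ratio within 5 SD of library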
TRPC6 act: activators of mouse TRPC6 channel | B-score at 10 µM | HEK293-TRPC6 membrane potential dye fluorescence; active compounds read high | AID 2550 | hit rate 0.13% among 310,000;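 active means B-score of the integrated fluorescence ratio above library mean plus 3 SD, and starting fluorescence ratio within library mean plus 5 SD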;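 further: higher score means more depolarization so channel activation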
Target sequence (Q61143 whole entry, looked up): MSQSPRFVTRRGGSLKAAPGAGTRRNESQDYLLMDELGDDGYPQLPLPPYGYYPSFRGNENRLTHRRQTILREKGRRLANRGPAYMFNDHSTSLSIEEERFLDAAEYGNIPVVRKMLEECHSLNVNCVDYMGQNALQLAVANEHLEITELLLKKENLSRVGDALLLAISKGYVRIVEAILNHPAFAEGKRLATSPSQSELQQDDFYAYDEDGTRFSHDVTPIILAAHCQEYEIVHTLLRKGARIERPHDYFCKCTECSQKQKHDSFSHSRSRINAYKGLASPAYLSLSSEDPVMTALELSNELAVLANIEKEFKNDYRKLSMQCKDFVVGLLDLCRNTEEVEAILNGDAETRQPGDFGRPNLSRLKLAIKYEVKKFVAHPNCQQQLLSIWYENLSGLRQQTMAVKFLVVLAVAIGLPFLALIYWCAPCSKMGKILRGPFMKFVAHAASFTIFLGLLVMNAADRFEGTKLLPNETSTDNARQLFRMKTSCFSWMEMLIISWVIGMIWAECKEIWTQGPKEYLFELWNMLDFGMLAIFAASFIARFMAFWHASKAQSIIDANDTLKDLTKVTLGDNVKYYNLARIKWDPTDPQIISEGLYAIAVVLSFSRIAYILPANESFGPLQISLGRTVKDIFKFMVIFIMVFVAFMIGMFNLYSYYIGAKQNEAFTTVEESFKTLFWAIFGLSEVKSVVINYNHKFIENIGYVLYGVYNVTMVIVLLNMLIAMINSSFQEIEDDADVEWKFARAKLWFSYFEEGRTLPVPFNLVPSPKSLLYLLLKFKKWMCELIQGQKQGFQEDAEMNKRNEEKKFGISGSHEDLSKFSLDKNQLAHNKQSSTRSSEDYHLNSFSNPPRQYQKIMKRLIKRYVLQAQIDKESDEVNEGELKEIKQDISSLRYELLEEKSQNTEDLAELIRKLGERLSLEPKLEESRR
TRPC4 inh: blocks the mouse TRPC4 cation channel; hit rate 0.39% among 300,000; AID 2247; HEK293 TRPC4beta/mu-opioid, DAMGO-evoked Fluo4 calcium flux; active compounds read low; B-score at 10 µM;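 active means B-score over 3 SD under the library average, no early fluorescence shift, positive overall ratio signal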
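Assay system – HEK293 line stably carrying TRPC4beta and mu-opioid receptor · Doses – single dose · Detection – Fluo4 calcium-dye fluorescence, kinetic read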
TRPC4 agonist: activators of mouse TRPC4 channel; hit rate 0.49% among 310,000; Q9QUQ5; AID 2237; B-score at 10 µM; HEK293 TRPC4beta/mu-opioid, Fluo4 calcium fluorescence; active compounds read high;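 active means B-score above 5 SD of library B-scores, and initial fluorescence ratio not above library mean plus 5 SD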;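 further: positive B-score marks a calcium rise read as TRPC4 activation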
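Assay system – TRPC4beta and mu-opioid receptor HEK293 stable cells · Measured by – Fluo4 fluorescence, kinetic · Schedule – dye loading 45 min room temperature, 110 s kinetic read · Read-out – B-scored integrated calcium fluorescence ratio · Controls – buffer and maximal DAMGO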
TRPC6 inhibitor: mouse TRPC6 channel inhibition. Q61143. HEK293-TRPC6, membrane potential dye, ACh-evoked depolarization; active compounds read low. B-score at 10 µM. hit rate 1.1% among 310,000;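 active means B-score under library mean minus 3 SD, initial fluorescence not abnormally high, positive integrated signal ratio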;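 further: B-score derived from integrated fluorescence ratio over the kinetic read; more negative B-score means stronger inhibition of depolarization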
TRPC4 spec 2: mouse TRPC4 off-target activity of TRPC6 inhibitors, second screen. shares compounds with TRPC6 inhibitor. HEK293 TRPC4/MOR, membrane potential dye fluorescence; channel activated by saturating DAMGO dose. inhibition, % at 10 µM. hit rate 42% among 920. AID 2776;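 active means compounds whose fluorescence signal differed from control wells by over 3 SD, either direction, in both duplicate plates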
TRPC4 spec: tests whether TRPC6 inhibitors also affect mouse TRPC4 | shares compounds with TRPC6 inhibitor | HEK293 TRPC4/mu-opioid, membrane potential fluorescence | activity change, negative = inhibition, % at 10 µM | hit rate 61% among 920 | AID 2777;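 active means rise or fall in signal beyond 3 SD of buffer-only wells in both replicate plates, either sign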;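 further: integrated kinetic ratio of fluorescence range over baseline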
HEK293 MPD ctr 2-1: second check of TRPC6 inhibitor effects in parental HEK293 cells; shares compounds with TRPC6 inhibitor; parental HEK293 membrane potential dye fluorescence; maximal acetylcholine challenge after compound addition; signal change vs control, % at 10 µM; hit rate 31% among 920; AID 2779;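 active means membrane potential signal moving either way by over 3 SD of the maximum-effect control, in both duplicate plates, meaning non-specific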
HEK293 MPD ctr-1: checks TRPC6 inhibitor effects in parental HEK293 cells | AID 2780 | membrane potential signal change, % at 10 µM | hit rate 60% among 920 | parental HEK293 membrane potential dye fluorescence | shares compounds with TRPC6 inhibitor;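 active means membrane potential signal shifting up or down by more than 3 SD of buffer-only wells, on both duplicate plates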
HEK293 MPD ctr-2: parental HEK293 nonspecific activity of TRPC6 modulators; hit rate 51% among 2,400; membrane potential signal change, % at 10 µM; membrane potential dye fluorescence; shares compounds with TRPC6 inhibitor;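 active means membrane potential signal moves up or down beyond 5 SD from buffer-only wells, on both duplicate plates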
HEK293 MPD ctr 2-2: second counter-screen for TRPC6 modulators: effect in parental HEK293 cells; shares compounds with TRPC6 inhibitor; membrane potential dye fluorescence; after compound, maximal acetylcholine stimulation; inhibition, % at 10 µM; hit rate 14% among 2,400;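 active means membrane potential signal drops by more than 5 SD from the mean control signal, in both duplicate plates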
TRPC4 ctr mod: mouse TRPC4 off-target activity of TRPC6 modulators. shares compounds with TRPC6 inhibitor. HEK293 TRPC4/mu-opioid, membrane potential fluorescence. percent change from control (negative = decrease, positive = increase), % at 10 µM. hit rate 69% among 2,400;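 active means membrane potential signal moved up or down beyond 5 SD of buffer control wells, in both duplicate plates, actives on both sides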
TRPC4/MOR inh 2: second check of whether TRPC6 modulators also affect mouse TRPC4; shares compounds with TRPC6 inhibitor; hit rate 55% among 2,400; inhibition, % at 10 µM; HEK293 TRPC4/mu-opioid, membrane potential dye fluorescence; stimulated with maximal-effect DAMGO; AID 488928;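 active means drop in membrane potential signal beyond 5 SD of the control wells in both duplicate plates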;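 further: TRPC4 counter screen for TRPC6 hits run under conditions tuned for TRPC6 not TRPC4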
TRPC6 inh conf: confirmation of mouse TRPC6 inhibitors | shares compounds with TRPC6 inhibitor | HEK293-TRPC6, membrane potential dye, ACh-evoked depolarization | inhibition, % at 10 µM | hit rate 43% among 3,300;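 active means fluorescence ratio falls more than 5 SD below the full-stimulation control mean, in both duplicate runs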;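 further: integrated fluorescence ratio of peak minus minimum over baseline after agonist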
TRPC6 act conf: confirmation of mouse TRPC6 activators; shares compounds with TRPC6 inhibitor; HEK293-TRPC6 membrane potential dye fluorescence, FDSS; activation, % at 10 µM; hit rate 11% among 2,800; AID 488961;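 active means ratio signal rise beyond 5 SD above unstimulated control wells' mean, seen in both duplicate runs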
Large screens that a line does not name were inactive (follow-up assays come after a bar, where shown). A selection: hits, their analogues and other compounds. The true share with any hit is near 2.3%.

CCN(CC)CCNC(=O)C(=O)NCC1OCCN1C(=O)c1ccc2c(c1)OCO2 (centres undefined)	none
Cn1c(SCC(=O)Nc2sc3c(c2C#N)CCC3)nnc1C1COc2ccccc2O1 (centres undefined)	TRPC6 inhibitor -11 | TRPC4 spec 2 inactive | TRPC4 spec inactive | HEK293 MPD ctr 2-1 inactive | HEK293 MPD ctr-1 inactive | TRPC6 inh conf 63%
CC(=O)Nc1cccc(C(=O)OCC(=O)Nc2c(C)nn(-c3ccccc3)c2C)c1	none
O=C1c2ccccc2-c2onc3c(N4CCN(CCO)CC4)cc(N4CCN(C(=O)c5ccco5)CC4)c1c23	TRPC6 inhibitor -7 | TRPC4 spec 2 inactive | TRPC4 spec -47% | HEK293 MPD ctr 2-1 inactive | HEK293 MPD ctr-1 -608% | TRPC6 inh conf inactive | TRPC6 act conf inactive
Cc1ccc(OCC(O)Cn2c(=N)n(Cc3ccccc3)c3ccccc32)cc1 (centres undefined)	TRPC6 inhibitor -8.1 | TRPC4 spec 2 40.5% | TRPC4 spec 10.9% | HEK293 MPD ctr 2-1 258.5% | HEK293 MPD ctr-1 8.5% | TRPC6 inh conf inactive | TRPC6 act conf inactive
CCn1c(C)cc(/C=C2/SC(=S)NC2=O)c1C	none
CC(C)(C)c1ccc(Cn2c(=N)n(CC(O)c3ccco3)c3ccccc32)cc1 (centres undefined)	TRPC6 inhibitor -7.3 | TRPC4 spec 2 37.0% | TRPC4 spec 11.0% | HEK293 MPD ctr 2-1 inactive | HEK293 MPD ctr-1 8.7% | TRPC6 inh conf 66.7% | TRPC6 act conf inactive
CCN(CC)c1ccc(NC(=O)C2CCCC2)cc1	TRPC6 inhibitor -5.8 | HEK293 MPD ctr-2 inactive | HEK293 MPD ctr 2-2 inactive | TRPC4 ctr mod inactive | TRPC4/MOR inh 2 inactive | TRPC6 inh conf inactive | TRPC6 act conf inactive
CC(C)OCCCN1CN(S(=O)(=O)c2cccc(Cl)c2)c2nc3ccccc3nc21	TRPC6 inhibitor -5.1 | HEK293 MPD ctr-2 inactive | HEK293 MPD ctr 2-2 inactive | TRPC4 ctr mod 9.5% | TRPC4/MOR inh 2 inactive | TRPC6 inh conf inactive | TRPC6 act conf inactive
O=C(O)c1ccccc1NC(=S)NC(=O)c1sc2ccccc2c1Cl	none
O=[N+]([O-])c1cccc(OCCCN2CCC(Cc3ccccc3)CC2)c1	TRPC6 inhibitor -7.1 | TRPC4 spec 2 16% | TRPC4 spec -12% | HEK293 MPD ctr 2-1 inactive | HEK293 MPD ctr-1 -224% | TRPC6 inh conf 88% | TRPC6 act conf inactive
Cc1c(C)n(Cc2ccccc2)c2ccc(C(=O)NCCN3CCOCC3)cc12	none
Cn1cnc2cc(NC(=O)c3ccc(Cl)cc3)ccc21	TRPC6 inhibitor -5.3 | HEK293 MPD ctr-2 inactive | HEK293 MPD ctr 2-2 inactive | TRPC4 ctr mod -11% | TRPC4/MOR inh 2 inactive | TRPC6 inh conf inactive | TRPC6 act conf inactive
Cc1cc(=O)[nH]c(/N=C(\N)Nc2ccc(SC(F)F)cc2)n1	none
COc1ccccc1C1C2=C(CCCC2=O)N(CC(=O)O)C2=C1C(=O)CCC2	none
CCOc1ccc(N=c2cc(-c3ccc(OC)cc3)oc3ccccc23)cc1	none
COc1ccc2c(Cl)c(-c3nnc(SCC(N)=O)n3C)sc2c1	none
CCOC(=O)c1cccc(NC(=O)CC2Oc3ccccc3NC2=O)c1 (centres undefined)	TRPC6 inhibitor -6 | HEK293 MPD ctr-2 inactive | HEK293 MPD ctr 2-2 inactive | TRPC4 ctr mod inactive | TRPC4/MOR inh 2 inactive | TRPC6 inh conf inactive | TRPC6 act conf inactive
COC(=O)[C@H]1CN(C(=O)c2ccccc2)C(=O)N1	none
Nc1ccc(O)c2c1C(=O)c1ccccc1C2=O	TRPC6 inhibitor -8.18 | HEK293 MPD ctr-2 -85.0% | HEK293 MPD ctr 2-2 inactive | TRPC4 ctr mod -39.5% | TRPC4/MOR inh 2 66.5% | TRPC6 inh conf 41.5% | TRPC6 act conf inactive
COc1cc(OC)cc(C(=O)Nc2ccc(C(=O)c3ccncc3)cc2)c1	none
COCCCNC(=S)N1CCCN(c2nc3cc(C)ccc3cc2C#N)CC1	TRPC6 inhibitor -11 | TRPC4 spec 2 inactive | TRPC4 spec inactive | HEK293 MPD ctr 2-1 inactive | HEK293 MPD ctr-1 inactive | TRPC6 inh conf 85%
COc1ccc(COC(=O)C2=C(C)NC(=O)NC2c2ccccc2)cc1 (centres undefined)	none
CN(C)CCCNc1nc(-c2ccccc2)nc2ccccc12	TRPC6 inhibitor -7.7 | TRPC4 spec 2 40% | TRPC4 spec -27% | HEK293 MPD ctr 2-1 inactive | HEK293 MPD ctr-1 -347% | TRPC6 inh conf 65% | TRPC6 act conf inactive
O=C(OCCCOC(=O)c1ccccc1O)c1ccccc1O	none
Cc1ccc(S(=O)(=O)Nc2ccc(NC(=O)CN3CCCCC3)cc2)cc1	TRPC6 act 13, TRPC6 inhibitor -6.8 | HEK293 MPD ctr-2 inactive | HEK293 MPD ctr 2-2 inactive | TRPC4 ctr mod 8.5% | TRPC4/MOR inh 2 inactive | TRPC6 inh conf 83% | TRPC6 act conf 118%
CCN(CC)CCCNC(=O)c1ccc(CS(=O)(=O)c2ccccc2OC)o1	none
CC(=O)Nc1cccc(N2C(=O)CC(Cc3ccccc3)C2=O)c1 (centres undefined)	none
CCOC(=O)N1CCc2c(sc(NC(=O)CN3CCOCC3)c2C(=O)Nc2ccccc2)C1	none
CN1C2CCC1CC(N(CCc1ccccc1)C(=O)c1ccc(Cl)cc1)C2 (centres undefined)	none

Screening results deposited in PubChem BioAssay by Johns Hopkins Ion Channel Center.
